Results as given in ChEMBL document CHEMBL1687727, “Distinct mode of interaction of a novel ketolide antibiotic that displays enhanced antimicrobial activity” (Antimicrob Agents Chemother, 2009).
≈ marks a conversion by molar mass, not a printed value. Calls of active or inactive are those of the source. The rule behind the calls is not given here.

Assays:
Escherichia coli K-12 [1] = assay: Binding affinity to Escherichia coli K-12 Pi complex of 70S ribosome Pi complex U2609C mutant assessed as blockade of tylosin-induced inhibition of AcPhe-puromycin synthesis at 10 uM after 2 mins by liquid scintillation counting
Method in brief: (§1)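 Pi complexes were formed on ribosomes carrying the A2058G or U2609C mutation (Ac[3H]Phe-tRNA at the P-site of MF-mRNA-programmed 70S; buffer A). Complexes were pre-exposed to antibiotic (final 10 μM) at 37°C for 2 min, then tylosin was added (final 5 μM). They were then reacted with 1 mM puromycin at 37°C for 2 min to measure AcPhe-puromycin formation.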

Nucleic Acid [2] = assay: Binding affinity to Escherichia coli K-12 70S ribosome 23S rRNA A2062 mutant assessed as protection against DMS-induced modification of 23S rRNA domain II at nucleotides A752 and by primer extension analysis; assay type: nucleic-acid assay
Nucleic Acid [3] = assay: Binding affinity to Escherichia coli K-12 70S ribosome 23S rRNA A2062 mutant assessed as enhancement of DMS-induced modification of 23S rRNA domain V at nucleotides A2062 by primer extension analysis; assay type: nucleic-acid assay
Escherichia coli K-12 [4] = assay: Binding affinity to Escherichia coli K-12 70S ribosome Pi complex assessed as inhibition of AcPhe-puromycin synthesis at 10 uM after 2 mins by liquid scintillation counting
Method in brief: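 Pi complex: Ac[3H]Phe-tRNA bound at the P-site of MF-mRNA-programmed 70S ribosomes (0.3 μM ribosomes, 2.0 μM mRNA, 0.5 μM tRNA; buffer A, pH 7.6, 4.5 mM Mg2+; 37°C 15 min), free of unbound donor. Reacted with 1 mM puromycin at 37°C for 2 min, with or without 10 μM antibiotic. Duplicates.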

[5] = target: T1, Bacterial 70S ribosome (Bacteria) (UniProt P0A7V0+P60723+P0AG67+P0A7R5+P0A7R9+P0A7S3+P0A7S9+P0AG59+P0ADZ4+P0A7T3+P0AG63+P0A7T7+P0A7U3+P0A7U7+P68679+P0A7V3+P0A7V8+P0A7W1+P02358+P02359+P0A7W7+P0A7X3+P0A7J3+P0A7J7+P0AA10+P0ADY3+P02413+P0ADY7+P0AG44+P0C018+P0A7K6+P0A7L0+P0A7L3+P0AG48+P61175+P0ADZ0+P60624+P68919+P0A7L8+P0A7M2+P0A7M6+P60422+P0AG51+P0A7N1+P0A7M9+P0A7N4+P0A7N9+P0A7P5+P0A7Q1+Q2EEQ2+P0A7Q6+P60438+P62399+P0AG55+P0A7K2); assay: Inhibition of tRNA binding to Escherichia coli K-12 70S ribosome
[6] = target: T1, Bacterial 70S ribosome (Bacteria); assay: Inhibition of poly(U)-dependent synthesis of poly(Phe) using Escherichia coli K-12 70S ribosome at 20 uM after 30 mins by liquid scintillation counting
Escherichia coli K-12 [7] = assay: Binding affinity to Escherichia coli K-12 70S ribosome Pi complex assessed as dissociation rate constant at 2 uM
[8] = target: T1, Bacterial 70S ribosome (Bacteria); assay: Inhibition of poly(A)-dependent synthesis of poly(Lys) using Escherichia coli K-12 70S ribosome at 20 uM after 1 hr by liquid scintillation counting
Method in brief: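 Poly(A)-programmed tight-coupled 70S ribosomes (0.5 μM) were preincubated 10 min at 37°C with antibiotic in buffer A. The mix held [3H]lysine (3 nmol, 500 dpm/pmol), bulk E. coli tRNA, 3 mM ATP, 1.5 mM GTP, 5 mM acetyl phosphate and S-100 fraction. Incubated 1 h at 37°C, followed by hot TCA (with 0.25% sodium wolframate) precipitation onto glass fiber filters and scintillation counting.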

[9] = target: T1, Bacterial 70S ribosome (Bacteria); assay: Inhibition of Escherichia coli K-12 70S ribosome dependent elongation factor G-dependent translocation
Escherichia coli [10] = assay: Antimicrobial activity against Escherichia coli TA531 harboring 23S rRNA U2609C mutant after 15 hrs; assay type: functional; settings: TA531, 15 h
Method in brief: (§2)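 E. coli TA531 lacking chromosomal rrn alleles and carrying plasmid-borne wild-type, A2058G or U2609C 23S rRNA. Grown overnight in LB with 100 μg/ml ampicillin, diluted and regrown. MIC was the lowest concentration arresting culture growth.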

Escherichia coli [11] = assay: Antimicrobial activity against Escherichia coli TA531 harboring 23S rRNA A2058G mutant after 15 hrs; assay type: functional; settings: TA531, 15 h; method in brief: as §2
Nucleic Acid [12] = assay: Binding affinity to Escherichia coli K-12 70S ribosome 23S rRNA assessed as protection against CMCT-induced modification of 23S rRNA […] by primer extension analysis; assay type: nucleic-acid assay
Escherichia coli K-12 [13] = assay: Binding affinity to Escherichia coli K-12 Pi complex of 70S ribosome Pi complex A2058G mutant assessed as blockade of tylosin-induced inhibition of AcPhe-puromycin synthesis at 10 uM after 2 mins by liquid scintillation counting; method in brief: as §1
[14] = target: T1, Bacterial 70S ribosome (Bacteria); assay: Inhibition of Ptase activity of Escherichia coli K-12 70S ribosome
Escherichia coli K-12 [15] = assay: Inhibition of poly(U)-dependent synthesis of poly(Phe) using Escherichia coli K-12 70S ribosome U2609C mutant at 50 uM after 1 hr by liquid scintillation counting
Nucleic Acid [16] = assay: Binding affinity to Escherichia coli K-12 70S ribosome 23S rRNA assessed as protection against DMS-induced modification of 23S rRNA […] by primer extension analysis; assay type: nucleic-acid assay
Nucleic Acid [17] = assay: Binding affinity to Escherichia coli K-12 70S ribosome 23S rRNA U2609C mutant assessed as protection against DMS-induced modification of 23S rRNA domain V at nucleotides A2058 and A2059 by primer extension analysis
Escherichia coli [18] = assay: Antimicrobial activity against chromosomal rrn allele deficient-Escherichia coli TA531 after 15 hrs; assay type: functional; settings: TA531, 15 h; method in brief: as §2
Escherichia coli K-12 [19] = assay: Inhibition of poly(U)-dependent synthesis of poly(Phe) using Escherichia coli K-12 70S ribosome A2058 mutant at 50 uM after 1 hr by liquid scintillation counting
Bacterial 70S ribosome = assay: Displacement of [14C]-erythromycin from Escherichia coli K-12 70S ribosome after 10 mins by competitive binding assay
Method in brief: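 Tight-coupled 70S ribosomes (0.20 μM final) in buffer A (20 mM HEPES-KOH pH 7.6, 4.5 mM Mg acetate, 150 mM NH4 acetate, polyamines). [14C]-erythromycin held constant at 0.6 μM (150 dpm/pmol) with increasing unlabeled competitor, 10 min at 37°C. Mixture was diluted in cold buffer and filtered through cellulose nitrate, which was washed twice and counted. KD was derived from a competition binding equation.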

Escherichia coli K-12 [20] = assay: Binding affinity to Escherichia coli K-12 70S ribosome Pi complex assessed as inhibition of AcPhe-puromycin synthesis at 5 uM after 2 mins by liquid scintillation counting
Nucleic Acid [21] = assay: Binding affinity to Escherichia coli K-12 70S ribosome 23S rRNA assessed as enhancement of DMS-induced modification of 23S rRNA domain II at nucleotides A752 by primer extension analysis; assay type: nucleic-acid assay
Method in brief: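 70S ribosomes (50 pmol) activated 5 min at 37°C in 20 mM HEPES/KOH pH 7.8, 20 mM MgCl2, 300 mM KCl. Antibiotic added in the same buffer for 10 min at 37°C, then cooled on ice. DMS modification followed, then SDS/EDTA buffer, phenol/chloroform extraction and ethanol precipitation of rRNA. Repeated up to four times.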

Compound	Activity (Escherichia coli K-12 [1])	inhibition [6]	inhibition [8]	MIC (Escherichia coli [10]) [µg/mL]	MIC (Escherichia coli [11]) [µg/mL]	Activity (Nucleic Acid [12])	Activity (Nucleic Acid [16])	Activity (Nucleic Acid [17])	MIC (Escherichia coli [18]) [µg/mL]	Kd (Bacterial 70S ribosome) [nM]	further results
C[C@H]1C(=O)O[C@H](CCNC(=O)Cc2cccc(-c3ccco3)c2)[C@@]2(C)OC(=O)N[C@@H]2[C@@H](C)C(=O)[C@H](C)C[C@@](C)(O)[C@H](O[C@@H]2O[C@H](C)C[C@H](N(C)C)C2O)[C@@H](C)C1=O (stereo partly specified) [KOSAN-1325]	Active	inactive	Active	8 (≈ 10 µM)	> 250	Active	Active	Active	8 (≈ 10 µM)	7.5	Activity (Nucleic Acid [2]): Active; Activity (Nucleic Acid [3]): Active; inhibition (Escherichia coli K-12 [4]): inactive; inhibition [5]: inactive; Kdiss (Escherichia coli K-12 [7]): 5e-05 s⁻¹; inhibition [9]: inactive; Activity (Escherichia coli K-12 [13]): Active; inhibition [14]: inactive; inhibition (Escherichia coli K-12 [15]): Active; inhibition (Escherichia coli K-12 [19]): inactive
CC[C@H]1OC(=O)C[C@@H](O)[C@H](C)[C@@H](O[C@@H]2O[C@H](C)[C@@H](O[C@H]3C[C@@](C)(O)[C@@H](O)[C@H](C)O3)[C@H](N(C)C)[C@H]2O)[C@@H](CC=O)C[C@@H](C)C(=O)/C=C/C(C)=C/[C@@H]1CO[C@@H]1O[C@H](C)[C@@H](O)[C@@H](OC)[C@H]1OC	–	–	–	–	–	–	–	–	–	–	Activity (Escherichia coli K-12 [20]): Active
CC[C@H]1OC(=O)[C@H](C)C(=O)[C@H](C)[C@@H](O[C@@H]2O[C@H](C)C[C@H](N(C)C)[C@H]2O)[C@](C)(OC)C[C@@H](C)C(=O)[C@H](C)[C@H]2N(CCCCn3cnc(-c4cccnc4)c3)C(=O)O[C@]12C [TELITHROMYCIN]	–	–	–	64 (≈ 78.8 µM)	> 150	–	–	–	16 (≈ 19.7 µM)	–	–
CC[C@H]1OC(=O)[C@H](C)[C@@H](O[C@H]2C[C@@](C)(OC)[C@@H](O)[C@H](C)O2)[C@H](C)[C@@H](O[C@@H]2O[C@H](C)C[C@H](N(C)C)[C@H]2O)[C@](C)(O)C[C@@H](C)C(=O)[C@H](C)[C@@H](O)[C@]1(C)O [ERYTHROMYCIN]	Active	inactive	Active	128 (≈ 174 µM)	> 500	inactive	inactive	Active	128 (≈ 174 µM)	15	Activity (Escherichia coli K-12 [4]): inactive; Activity (Nucleic Acid [21]): Active
